From ChEMBL document CHEMBL4177753, “Structural Modification of Natural Product Ganomycin I Leading to Discovery of a α-Glucosidase and HMG-CoA Reductase Dual Inhibitor Improving Obesity and Metabolic Dysfunction in Vivo” (J Med Chem, 2018)
Calls of active or inactive are those of the source. The calls are words filed in the database; no cut-off is given here.

Legend:
Mus musculus [1] = test: Hypolipidemic activity in ob/ob mouse assessed as decrease in plasma triglyceride levels administered daily via oral gavage for 31 days; assay type: functional, organism-based
Mus musculus [2] = test: Hypolipidemic activity in ob/ob mouse assessed as decrease in liver triglyceride levels at 0.3 to 3 mg/kg administered daily via oral gavage for 31 days; assay type: functional, organism-based
Mus musculus [3] = test: Hypolipidemic activity in ob/ob mouse assessed as decrease in plasma LDL-C levels at 3 mg/kg administered daily via oral gavage for 31 days relative to vehicle-treated control; assay type: functional; set-up: scale not given: the % may be the effect or the level left
Mus musculus [4] = test: Hypolipidemic activity in ob/ob mouse assessed as decrease in plasma triglyceride levels at 3 mg/kg administered daily via oral gavage for 31 days relative to vehicle-treated control; assay type: functional; set-up: scale not given: the % may be the effect or the level left
Mus musculus [5] = test: Hypolipidemic activity in antibiotic-treated ob/ob mouse assessed as decrease in hepatic free fatty acid levels at 3 mg/kg administered daily via oral gavage for 3 weeks; assay type: functional, organism-based
Method in brief: (§1)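 Male ob/ob mice pretreated three weeks with ampicillin (1 g/L), vancomycin, neomycin, gentamycin and erythromycin. Groups of n = 8 given 3.0 mg/kg/day orally in soybean vehicle versus vehicle. Plasma and hepatic lipids, fasting glucose, OGTT (glucose 2 g/kg after overnight fast) and HbA1c measured.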

Mus musculus [6] = test: Hypolipidemic activity in ob/ob mouse assessed as decrease in plasma free fatty acid levels administered daily via oral gavage for 31 days; assay type: functional, organism-based
Mus musculus [7] = test: In vivo inhibition of alpha-glucosidase activity in ob/ob mouse assessed as reduction of blood glucose AUC at 0.3 to 3 mg/kg administered daily via oral gavage for 32 days by OMTT; assay type: functional, organism-based
Method in brief: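 Male ob/ob mice given 0.3–3.0 mg/kg daily by gavage; after overnight fast, sucrose (OSTT) or maltose (OMTT) 4.0 g/kg given orally; blood glucose by glucose meter at 0, 40, 80 and 120 min; AUC calculated from the time course.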

Mus musculus [8] = test: Hypoglycemic activity in antibiotic-treated ob/ob mouse assessed as decrease in HbA1c levels at 3 mg/kg administered daily via oral gavage for 3 weeks; assay type: functional, organism-based; method in brief: as §1
Betaproteobacteria = test: Decrease in Betaproteobacteria levels in cecum of ob/ob mouse at 1 to 3 mg/kg administered daily via oral gavage for 31 days by 16S rRNA gene high-throughput sequencing method; assay type: functional, organism-based
Method in brief: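 Male ob/ob mice dosed daily by gavage at 1.0 or 3.0 mg/kg, compared with vehicle group. DNA extracted from about 150 mg caecum contents. 16S rRNA V3–V4 region amplified and sequenced on Illumina HiSeq PE250. Community compared by NMDS/MRPP; discriminant taxa identified by LEfSe.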

Mus musculus [9] = test: Upregulation of Muc-5 mRNA expression in ob/ob mouse ileum at 3 mg/kg administered daily via oral gavage for 31 days by RNA-seq analysis; assay type: functional, organism-based
[10] = Cmax in Sprague-Dawley rat at 2 mg/kg, po; assay type: ADME, organism-based; set-up: dose 2 mg/kg, route oral; conditions: in vivo
Method in brief: (§2)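 Male Sprague-Dawley rats (n = 6, 0.21–0.23 kg), single oral dose 2.0 mg/kg. Orbital blood sampled 0–16 h into heparinized tubes. Plasma was protein-precipitated with methanol, with internal standard added. Quantified by UPLC-ESI(+)-QTOF-MS in SIM mode on a C18 column with a methanol/0.3% formic acid water gradient. Linear range 0.54–107 ng/ml.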

Mus musculus [11] = test: Hypolipidemic activity in ob/ob mouse assessed as decrease in liver LDL-C levels at 0.3 to 3 mg/kg administered daily via oral gavage for 31 days; assay type: functional, organism-based
Mus musculus [12] = test: Hypolipidemic activity in ob/ob mouse assessed as decrease in serum AST levels at 0.3 to 3 mg/kg administered daily via oral gavage for 31 days; assay type: functional, organism-based
Mus musculus [13] = test: Upregulation of ZO-1 mRNA expression in ob/ob mouse ileum at 3 mg/kg administered daily via oral gavage for 31 days by RNA-seq analysis; assay type: functional, organism-based
Mus musculus [14] = test: Hypoglycemic activity in C57BL/6J DIO mouse assessed as increase in insulin sensitive index at 0.3 to 3 mg/kg administered daily via oral gavage for 5 weeks; assay type: functional, organism-based
Method in brief: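 Male high-fat-diet C57BL/6J mice, daily gavage at 0.3–3.0 mg/kg for 5 weeks. ISI calculated as […].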

Mus musculus [15] = test: Antifibrotic activity in ob/ob mouse assessed as decrease in hepatic hydroxyproline levels at 3 mg/kg administered daily via oral gavage for 31 days; assay type: functional, organism-based
Mus musculus [16] = test: Hypoglycemic activity in ob/ob mouse assessed as decrease in blood glucose AUC at 0.3 to 3 mg/kg administered daily via oral gavage for 25 days by OGTT; assay type: functional, organism-based
Method in brief: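 Male ob/ob or high-fat-diet C57BL/6J mice dosed daily by gavage at 0.3–3.0 mg/kg. OGTT: glucose 2 g/kg orally after overnight fast. ITT: insulin 0.6 U/kg i.p. after 4 h fast. Glucometer readings at 0, 40, 80 and 120 min; AUC computed from the curves.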

Mus musculus [17] = test: Reduction of plasma LPS levels in ob/ob mouse at 1 mg/kg administered daily via oral gavage for 31 days by ELISA relative to vehicle-treated control; assay type: functional; set-up: scale not given: the % may be the effect or the level left
Method in brief: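 Male ob/ob mice treated daily by gavage (soybean vehicle); plasma LPS and TNF-α quantified by ELISA kits. For antibiotic groups, ob/ob mice first received an oral antibiotic cocktail (ampicillin 1 g/L, vancomycin, neomycin, gentamycin, erythromycin) for three weeks, then 3.0 mg/kg/day; n = 8 per group.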

Mus musculus [18] = test: Hypolipidemic activity in antibiotic-treated ob/ob mouse assessed as decrease in hepatic total cholesterol levels at 3 mg/kg administered daily via oral gavage for 3 weeks; assay type: functional, organism-based; method in brief: as §1
Mus musculus [19] = test: Downregulation of Nos2 mRNA expression in ob/ob mouse ileum at 3 mg/kg administered daily via oral gavage for 31 days by RNA-seq analysis; assay type: functional, organism-based
Mus musculus [20] = test: Toxicity in C57BL/6J mouse assessed as effect on body weight at 30 mg/kg administered daily via oral gavage for 3 months; assay type: organism-based; conditions: in vivo
Method in brief: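 Long-term safety study in C57BL/6J mice, 20 male and 20 female, sorted by gender, blood glucose and body weight into four groups (n = 10 each). Treated groups of each sex got 30.0 mg/kg daily by oral gavage in soybean vehicle. Vehicle groups got an equal volume of soybean. Dosing ran three months, with behavior, survival, body weight, blood glucose, liver function and organ coefficients recorded.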

[21] = Half life in Sprague-Dawley rat at 2 mg/kg, po; assay type: ADME, organism-based; conditions: in vivo; method in brief: as §2
Lachnospiraceae = test: Increase in Lachnospiraceae levels in cecum of ob/ob mouse assessed as increase in level of gut butyrate at 3 mg/kg administered daily via oral gavage for 31 days by GC-MS analysis; assay type: functional, organism-based
Method in brief: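 Feces collected from ob/ob mice after 3.0 mg/kg gavage treatment; samples lyophilized, ground, 40 mg powder extracted with 1 mL MeOH, sonicated, centrifuged; supernatant analysed for short-chain fatty acids by GC-MS.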

Mus musculus [22] = test: Upregulation of occludin mRNA expression in ob/ob mouse ileum at 3 mg/kg administered daily via oral gavage for 31 days by RNA-seq analysis; assay type: functional, organism-based
Mus musculus [23] = test: Hypolipidemic activity in ob/ob mouse assessed as decrease in hepatocyte ballooning at 3 mg/kg administered daily via oral gavage for 31 days by oil red O staining-based microscopic method; assay type: functional, organism-based
Method in brief: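 Male ob/ob mice dosed by gavage (soybean vehicle); liver and abdominal white adipose tissue fixed in 10% formaldehyde-PBS pH 7.4, paraffin-embedded, sectioned, stained with H&E, Oil Red O or sirius red, and examined by light microscopy.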

CC(C)=CCC/C(C)=C/CCC1=C[C@H](c2ccc(C(C)(C)C)cc2)OC1=O
Activity (Mus musculus [1]): Dose-dependent effect
Activity (Mus musculus [2]): Active
Activity (Mus musculus [3]): 51%
Activity (Mus musculus [4]): 47%
Activity (Mus musculus [5]): inactive
Activity (Mus musculus [6]): Dose-dependent effect
inhibition (Mus musculus [7]): Active
Activity (Mus musculus [8]): inactive
Activity (Betaproteobacteria): Active
Activity (Mus musculus [9]): Active
Cmax [10]: 49.3 ng/mL
Activity (Mus musculus [11]): Active
Activity (Mus musculus [12]): Active
Activity (Mus musculus [13]): Active
Activity (Mus musculus [14]): Active
Activity (Mus musculus [15]): Active
Activity (Mus musculus [16]): Active
Activity (Mus musculus [17]): 29.8%
Activity (Mus musculus [18]): inactive
Activity (Mus musculus [19]): Active
Activity (Mus musculus [20]): Non-Toxic
half-life [21]: 1.8 h
Activity (Lachnospiraceae): Active
Activity (Mus musculus [22]): Active
Activity (Mus musculus [23]): Active
